The source made the active and inactive calls. No cut-off for these calls is given here.
Columns and labels:
Homo sapiens [1] = organism: Homo sapiens; test: Selectivity index, ratio of IC50 of HDCA8 (unknown origin) to IC50 of HDCA1 (unknown origin)
SK-MEL-28 = test: Growth inhibition of human SK-MEL-28 cells assessed as cell growth inhibition at 10 uM incubated for 48 hrs by sulforhodamine B assay; assay type: functional; conditions: SK-MEL-28, 48 h, read-out: GI
UACC-257 = test: Growth inhibition of human UACC257 cells assessed as cell growth inhibition at 10 uM incubated for 48 hrs by sulforhodamine B assay; assay type: functional; conditions: UACC-257, 48 h, read-out: GI
LOX IMVI = test: Growth inhibition of human LOXIMVI cells assessed as cell growth inhibition at 10 uM incubated for 48 hrs by sulforhodamine B assay; assay type: functional; conditions: read-out: GI
MCF7 = test: Antiproliferative activity against human MCF7 assessed as reduction in cell viability measured after 72 hrs using alamar blue based fluorescence method; assay type: functional; conditions: MCF7, 72 h
In short: (§1)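 HCT116 and MCF-7 grown in McCoy's 5A with 10% FBS and penicillin/streptomycin at 37 °C, 5% CO2. Cells plated in 96-well format and exposed to drug for 72 h. Alamar blue (1 mM solution) added, incubated 5–6 h, fluorescence read at 530/590 nm.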

[2] = Metabolic stability in dog liver microsomes assessed as half life at 1 uM preincubated for 10 mins followed by NADPH addition measured upto 60 mins by LC-MS/MS analysis; assay type: ADME, Canis lupus familiaris, Microsome
In short: (§2)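 Liver microsomes from male SD rat, dog or human at 0.5 mg/mL in 100 mM potassium phosphate pH 7.4 with 1 μM compound. Prewarmed 37 °C 10 min, started with 1 mM NADPH. Stopped at 0, 5, 10, 20, 40, 60 min with cold methanol containing glibenclamide internal standard; supernatant by LC–MS/MS; T1/2 and CLint derived.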

HCT-116 [3] = test: Antiproliferative activity against human HCT116 assessed as reduction in cell viability measured after 72 hrs using alamar blue based fluorescence method; assay type: functional; conditions: HCT-116, 72 h; in short: as §1
HCC 2998 = test: Growth inhibition of human HCC2998 cells assessed as cell growth inhibition at 10 uM incubated for 48 hrs by sulforhodamine B assay; assay type: functional; conditions: HCC 2998, 48 h, read-out: GI
HOP-92 = test: Growth inhibition of human HOP92 cells assessed as cell growth inhibition at 10 uM incubated for 48 hrs by sulforhodamine B assay; assay type: functional; conditions: HOP-92, 48 h, read-out: GI
UO-31 = test: Growth inhibition of human UO31 cells assessed as cell growth inhibition at 10 uM incubated for 48 hrs by sulforhodamine B assay; assay type: functional; conditions: UO-31, 48 h, read-out: GI
PC-3 = test: Growth inhibition of human PC3 cells assessed as cell growth inhibition at 10 uM incubated for 48 hrs by sulforhodamine B assay; assay type: functional; conditions: PC-3, 48 h, read-out: GI
HL-60 [4] = test: Potency index, ratio of IC50 of chidamide to IC50 of test compound against human HL60 cells; assay type: functional
[5] = AUC (0 to t) in Sprague-Dawley rat at 1 mg/kg, iv by LC-MS/MS analysis; assay type: ADME, organism-based; conditions: in vivo
HL-60 [6] = test: Antiproliferative activity against human HL60 assessed as reduction in cell viability measured after 72 hrs using alamar blue based fluorescence method; assay type: functional; conditions: HL-60, 72 h
In short: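 Leukemia lines grown in IMDM with penicillin/streptomycin, HL-60 with 20% FBS and K562 with 10% FBS, at 37 °C, 5% CO2. Cells in 96-well plates exposed to drug for 72 h. Alamar blue (1 mM solution) added for 5–6 h, fluorescence read at 530/590 nm.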

SK-OV-3 = test: Growth inhibition of human SKOV3 cells assessed as cell growth inhibition at 10 uM incubated for 48 hrs by sulforhodamine B assay; assay type: functional; conditions: SK-OV-3, 48 h, read-out: GI
NCI-H460 = test: Growth inhibition of human NCI-H460 assessed as cell growth inhibition at 10 uM incubated for 48 hrs by sulforhodamine B assay; assay type: functional; conditions: NCI-H460, 48 h, read-out: GI
NCI/ADR-RES = test: Growth inhibition of human NCI/ADR-RES cells assessed as cell growth inhibition at 10 uM incubated for 48 hrs by sulforhodamine B assay; assay type: functional; conditions: read-out: GI
OVCAR-8 = test: Growth inhibition of human OVCAR8 cells assessed as cell growth inhibition at 10 uM incubated for 48 hrs by sulforhodamine B assay; assay type: functional; conditions: OVCAR-8, 48 h, read-out: GI
Histone deacetylase 8 = Histone deacetylase 8 (Homo sapiens, UniProt Q9BY41); test: Inhibition of HDAC8 (unknown origin) using Fluor de Lys substrate by fluorescence assay relative to control
In short: (§3)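 Recombinant HDAC isoform assays run by a contract lab. Compounds in DMSO, 10-dose IC50 mode, 3-fold serial dilution from 50 μM. Duplicate runs; IC50 from curve fitting.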

[7] = Terminal half life in Sprague-Dawley rat at 10 mg/kg, po by LC-MS/MS analysis; assay type: ADME, organism-based; conditions: in vivo, read-out: beta t1/2 (converted)
In short: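 Male SD rats (199-214 g), three per route, single dose 1 mg/kg iv or 10 mg/kg po. Jugular blood (~200 μL) into heparinized tubes at set times; plasma by centrifugation, protein precipitation with acetonitrile containing verapamil and glibenclamide; drug measured by LC-MS/MS.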

SK-MEL-5 = test: Growth inhibition of human SK-MEL-5 cells assessed as cell growth inhibition at 10 uM incubated for 48 hrs by sulforhodamine B assay; assay type: functional; conditions: SK-MEL-5, 48 h, read-out: GI
A549 = test: Growth inhibition of human A549 cells assessed as cell growth inhibition at 10 uM incubated for 48 hrs by sulforhodamine B assay; assay type: functional; conditions: A549, 48 h, read-out: GI
Histone deacetylase 2 = Histone deacetylase 2 (Homo sapiens, UniProt Q92769); test: Inhibition of HDAC2 (unknown origin) using Fluor de Lys substrate by fluorescence assay relative to control; in short: as §3
[8] = molecular target: Protein deacetylase HDAC6 (Homo sapiens) (UniProt Q9UBN7); test: Inhibition of HDAC6 (unknown origin) using Fluor de Lys substrate by fluorescence assay relative to control; in short: as §3
HCT-116 [9] = test: Potency index, ratio of IC50 of chidamide to IC50 of test compound against human HCT116 cells; assay type: functional
Homo sapiens [10] = organism: Homo sapiens; test: Selectivity index, ratio of IC50 of HDCA11 (unknown origin) to IC50 of HDCA1 (unknown origin)
[11] = molecular target: Histone deacetylase 7 (Homo sapiens) (UniProt Q8WUI4); test: Inhibition of HDAC7 (unknown origin) using Fluor de Lys substrate by fluorescence assay relative to control; in short: as §3
OVCAR-4 = test: Growth inhibition of human OVCAR4 cells assessed as cell growth inhibition at 10 uM incubated for 48 hrs by sulforhodamine B assay; assay type: functional; conditions: OVCAR-4, 48 h, read-out: GI
[12] = Metabolic stability in rat liver microsomes assessed as internal clearance at 1 uM preincubated for 10 mins followed by NADPH addition measured upto 60 mins by LC-MS/MS analysis; assay type: ADME, Microsome; conditions: read-out: CLH; in short: as §2
786-0 = test: Growth inhibition of human 786-0 cells assessed as cell growth inhibition at 10 uM incubated for 48 hrs by sulforhodamine B assay; assay type: functional; conditions: 786-0, 48 h, read-out: GI

Chain of Histone deacetylase 8 (Q9BY41 whole entry, canonical isoform): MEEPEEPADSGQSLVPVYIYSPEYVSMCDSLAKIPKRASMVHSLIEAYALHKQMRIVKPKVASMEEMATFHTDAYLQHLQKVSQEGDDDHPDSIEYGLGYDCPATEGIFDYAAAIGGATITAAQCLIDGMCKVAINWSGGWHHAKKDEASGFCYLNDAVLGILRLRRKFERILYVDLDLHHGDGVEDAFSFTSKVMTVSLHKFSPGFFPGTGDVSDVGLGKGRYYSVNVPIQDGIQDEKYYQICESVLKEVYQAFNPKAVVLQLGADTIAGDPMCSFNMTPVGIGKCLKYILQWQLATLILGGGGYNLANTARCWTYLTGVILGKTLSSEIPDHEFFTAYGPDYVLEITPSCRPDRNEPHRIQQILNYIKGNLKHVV
Chain of Histone deacetylase 7 (Homo sapiens) (Q8WUI4 whole entry): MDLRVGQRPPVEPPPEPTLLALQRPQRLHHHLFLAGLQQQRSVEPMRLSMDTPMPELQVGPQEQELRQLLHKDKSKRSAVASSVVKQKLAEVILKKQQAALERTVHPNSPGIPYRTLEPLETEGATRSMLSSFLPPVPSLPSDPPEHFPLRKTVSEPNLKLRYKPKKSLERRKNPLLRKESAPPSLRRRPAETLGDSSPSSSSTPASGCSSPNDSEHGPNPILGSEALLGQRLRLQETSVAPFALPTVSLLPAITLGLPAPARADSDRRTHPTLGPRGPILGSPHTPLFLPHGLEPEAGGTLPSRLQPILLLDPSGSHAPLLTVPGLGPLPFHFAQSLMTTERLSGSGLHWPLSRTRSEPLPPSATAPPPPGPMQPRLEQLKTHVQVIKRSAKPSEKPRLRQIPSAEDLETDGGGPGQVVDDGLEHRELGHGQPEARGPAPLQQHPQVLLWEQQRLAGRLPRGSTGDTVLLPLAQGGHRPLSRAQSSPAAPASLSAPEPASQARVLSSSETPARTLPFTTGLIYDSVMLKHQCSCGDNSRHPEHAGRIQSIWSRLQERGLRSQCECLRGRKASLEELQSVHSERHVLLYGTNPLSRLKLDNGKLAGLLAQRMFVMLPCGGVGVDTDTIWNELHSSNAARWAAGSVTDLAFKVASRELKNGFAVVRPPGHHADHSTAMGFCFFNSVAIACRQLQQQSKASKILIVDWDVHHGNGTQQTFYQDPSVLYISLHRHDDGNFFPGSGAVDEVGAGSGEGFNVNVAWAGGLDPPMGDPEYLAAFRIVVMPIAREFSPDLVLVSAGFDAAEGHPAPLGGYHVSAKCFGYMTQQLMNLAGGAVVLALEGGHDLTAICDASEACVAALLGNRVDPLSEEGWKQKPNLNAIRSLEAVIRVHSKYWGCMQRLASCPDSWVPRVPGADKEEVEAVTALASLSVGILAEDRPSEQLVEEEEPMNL
Chain of Histone deacetylase 2 (Q92769 whole entry): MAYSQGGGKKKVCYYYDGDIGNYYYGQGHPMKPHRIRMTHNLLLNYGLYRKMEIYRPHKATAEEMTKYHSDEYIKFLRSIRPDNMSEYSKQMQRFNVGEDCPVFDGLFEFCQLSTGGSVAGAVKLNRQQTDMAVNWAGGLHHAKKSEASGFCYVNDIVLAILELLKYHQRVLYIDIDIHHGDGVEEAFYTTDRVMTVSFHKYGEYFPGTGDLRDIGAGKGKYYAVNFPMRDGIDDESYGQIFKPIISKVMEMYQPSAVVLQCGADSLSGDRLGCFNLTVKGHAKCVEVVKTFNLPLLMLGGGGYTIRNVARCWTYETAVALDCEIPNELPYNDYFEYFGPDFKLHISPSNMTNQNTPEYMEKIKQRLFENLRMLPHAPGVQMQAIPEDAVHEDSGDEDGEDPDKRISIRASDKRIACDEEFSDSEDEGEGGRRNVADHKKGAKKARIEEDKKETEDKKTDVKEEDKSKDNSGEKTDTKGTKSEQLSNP
Chain of Protein deacetylase HDAC6 (Homo sapiens) (Q9UBN7 whole entry): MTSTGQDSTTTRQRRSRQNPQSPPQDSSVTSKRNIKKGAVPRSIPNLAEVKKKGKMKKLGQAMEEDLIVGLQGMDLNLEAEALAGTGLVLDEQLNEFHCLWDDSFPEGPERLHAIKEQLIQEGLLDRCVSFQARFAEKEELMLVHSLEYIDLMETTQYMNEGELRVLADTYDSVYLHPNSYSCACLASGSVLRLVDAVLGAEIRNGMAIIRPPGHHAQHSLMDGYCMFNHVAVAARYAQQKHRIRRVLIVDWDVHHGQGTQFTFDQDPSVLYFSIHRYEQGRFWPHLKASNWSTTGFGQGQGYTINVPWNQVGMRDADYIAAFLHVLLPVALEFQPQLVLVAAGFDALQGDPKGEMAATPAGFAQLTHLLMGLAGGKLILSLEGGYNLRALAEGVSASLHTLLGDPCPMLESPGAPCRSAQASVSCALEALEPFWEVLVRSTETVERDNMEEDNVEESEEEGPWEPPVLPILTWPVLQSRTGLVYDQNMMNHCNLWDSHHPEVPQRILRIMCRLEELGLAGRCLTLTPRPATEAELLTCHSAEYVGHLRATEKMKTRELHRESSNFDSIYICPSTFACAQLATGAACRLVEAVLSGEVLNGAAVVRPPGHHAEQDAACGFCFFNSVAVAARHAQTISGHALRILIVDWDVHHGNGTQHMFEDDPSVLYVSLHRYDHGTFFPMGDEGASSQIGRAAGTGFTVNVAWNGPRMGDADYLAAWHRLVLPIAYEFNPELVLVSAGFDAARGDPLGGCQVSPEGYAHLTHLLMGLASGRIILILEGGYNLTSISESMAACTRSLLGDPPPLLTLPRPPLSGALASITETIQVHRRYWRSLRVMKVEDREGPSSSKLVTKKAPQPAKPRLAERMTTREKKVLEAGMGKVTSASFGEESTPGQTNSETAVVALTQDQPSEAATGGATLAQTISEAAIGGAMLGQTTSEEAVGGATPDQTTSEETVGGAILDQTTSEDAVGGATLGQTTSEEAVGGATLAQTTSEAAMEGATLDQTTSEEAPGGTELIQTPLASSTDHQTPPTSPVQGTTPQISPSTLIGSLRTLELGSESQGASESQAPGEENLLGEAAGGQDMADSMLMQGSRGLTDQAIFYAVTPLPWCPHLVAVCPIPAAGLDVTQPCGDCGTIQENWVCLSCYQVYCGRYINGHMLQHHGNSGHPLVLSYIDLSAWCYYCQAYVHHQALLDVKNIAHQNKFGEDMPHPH

## Nc1cc(F)ccc1NC(=O)c1ccc(CNC(=O)/C=C2\NC(=O)c3ccccc32)cc1
Homo sapiens [1]
  Ratio IC50: 17
SK-MEL-28
  inhibition of growth at 10 µM: 33.8%
UACC-257
  inhibition of growth at 10 µM: 36.6%
LOX IMVI
  inhibition of growth at 10 µM: 15.7%
MCF7
  IC50: 14600 nM
[2]
  half-life at 1 µM: 3.35 h
HCT-116 [3]
  IC50: 432 nM
HCC 2998
  inhibition of growth at 10 µM: 20.4%
HOP-92
  inhibition of growth at 10 µM: 58.6%
UO-31
  inhibition of growth at 10 µM: 50.1%
PC-3
  inhibition of growth at 10 µM: 39.4%
HL-60 [4]
  Ratio IC50: 5
[5]
  AUC(0-t): 781 ng·h/mL
HL-60 [6]
  IC50: 373 nM
SK-OV-3
  inhibition of growth at 10 µM: 29.5%
NCI-H460
  inhibition of growth at 10 µM: 26.8%
NCI/ADR-RES
  inhibition of growth at 10 µM: 18%
OVCAR-8
  inhibition of growth at 10 µM: 55.9%
Histone deacetylase 8
  IC50: 1080 nM
[7]
  half-life: 1.3 h
SK-MEL-5
  inhibition of growth at 10 µM: 34.7%
A549
  inhibition of growth at 10 µM: 12.2%
Histone deacetylase 2
  IC50: 75 nM
[8]
  inhibition: inactive
HCT-116 [9]
  Ratio IC50: 2.5
Homo sapiens [10]
  Ratio IC50: 10
[11]
  inhibition: inactive
OVCAR-4
  inhibition of growth at 10 µM: 21.3%
[12]
  microsomal CLint at 1 µM: 11.7 µL/min/mg
786-0
  inhibition of growth at 10 µM: 7.02%
